High-throughput results deposited in PubChem by several laboratories.
Compounds with a hit are over-represented: about 9.6% of the library has one in this group of screens.
L major viab: Leishmania major promastigote growth inhibition, primary screen; inhibition, % at 10 µM; 200,000 tested, 9% active; Leishmania major promastigotes, resazurin fluorescence viability; in the data active = inhibition above about 50%;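 also: promastigotes grown with compound for 44 hours at 28 °C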
bCat KO growth: primary screen for growth suppressors in beta-catenin knockout HCT116 cells (colon tumor, human). HCT116 beta-catenin knockout viability, CellTiter-Glo, 60 h; active compounds read low. viability, % at 10 µM. 140,000 tested, 1.5% active;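 active = viability at or under a set limit, the compound median less 4 SD, cut at about 6% in these data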;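 also: 0% = Hyamine 1622 control at 20 µM and 100% = untreated cell control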
TNAP act hi DEA: TNAP activators at high phosphate acceptor level, primary screen, biochemical, luminescence, uHTS; 200,000 tested, under 10 active; purified TNAP, CDP-star luminescence, 1 M DEA, 30 min; active compounds read high; 0 = EDTA background, 1 = DMSO-only activity; activation factor at 20 µM; Alkaline phosphatase, tissue-nonspecific isozyme (Homo sapiens), P05186;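 active = activation factor at least 2 at 20 µM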
Target sequence (P05186 whole entry, looked up): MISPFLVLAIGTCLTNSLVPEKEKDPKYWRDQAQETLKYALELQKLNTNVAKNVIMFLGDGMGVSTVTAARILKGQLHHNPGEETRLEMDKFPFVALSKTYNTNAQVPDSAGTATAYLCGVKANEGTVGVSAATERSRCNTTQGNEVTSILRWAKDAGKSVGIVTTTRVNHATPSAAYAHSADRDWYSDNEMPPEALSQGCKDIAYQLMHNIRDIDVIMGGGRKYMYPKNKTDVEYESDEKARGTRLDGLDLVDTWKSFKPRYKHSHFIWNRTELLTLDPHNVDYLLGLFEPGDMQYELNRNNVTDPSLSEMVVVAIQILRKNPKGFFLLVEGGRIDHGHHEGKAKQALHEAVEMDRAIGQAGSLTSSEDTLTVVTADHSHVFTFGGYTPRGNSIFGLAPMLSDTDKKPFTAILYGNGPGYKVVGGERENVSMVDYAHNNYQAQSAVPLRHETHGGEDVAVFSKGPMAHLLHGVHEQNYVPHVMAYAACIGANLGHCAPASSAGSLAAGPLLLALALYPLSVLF
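Dosing: 20 µM single point. System: human TNAP. Amount: TNAP 1/800 final. Incubation: 30 min, room temperature. Read-out: TNAP activation factor scaled between EDTA and DMSO control wells. Signal: luminescence from CDP-star hydrolysis. Medium: 1 M DEA, pH 9.8, Mg2+, Zn2+. Control set: EDTA negative control, DMSO positive control.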
TNAP inh hiacc: human TNAP enzyme inhibitors, primary screen, biochemical, luminescent, high phosphate acceptor level, uHTS; Alkaline phosphatase, tissue-nonspecific isozyme (Homo sapiens), P05186; purified TNAP, CDP-star luminescence, 1 M DEA; inhibition, % at 20 µM; 200,000 tested, 0.03% active;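 active = over 50% inhibition of tissue-nonspecific alkaline phosphatase at 20 µM in the single-dose screen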;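 also: plate controls were DMSO wells for no effect and EDTA-quenched wells as full inhibition for full effect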
HCT116 PTEN-null: growth suppression of PTEN-null HCT116, primary screen, cell-based, CellTiter-Glo. HCT116 PTEN-null viability, 60 h; active compounds read low. viability, % at 10 µM. 140,000 tested, 1.2% active. AID 827, 2007;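 active = viability at or below a set limit, 4 SD under the median of all tested compounds, cut at about 3.7% in these data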;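 also: PTEN knockout HCT116 line with beta catenin targeted HCT116 as companion control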
TNAP inh no acc: human TNAP enzyme inhibitors, primary screen, biochemical, luminescent, no phosphate acceptor, uHTS | purified TNAP, CDP-star luminescence, 30 min | inhibition, % at 20 µM | 200,000 tested, 0.26% active;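 active = tissue-nonspecific alkaline phosphatase inhibition above about 50% at 20 µM in the single-dose screen, limit read from the data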;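 also: 0% = DMSO negative control and 100% = EDTA positive control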
* hit, by the source's call; / = no result given.

SMILES	L major viab	bCat KO growth	TNAP act hi DEA	TNAP inh hiacc	HCT116 PTEN-null	TNAP inh no acc
O=C1NC(=O)C(=Cc2ccccc2OCCOc2ccc([N+](=O)[O-])cc2)C(=O)N1	64.0*	/	1	4.1	/	2.3
c1ccc2c(N3CCNCC3)nsc2c1	-4.2	/	1.1	-5.3	/	-10.6
Cc1cccc(CN2CCCC(C(=O)c3ccc4c(c3)OCO4)C2)n1 (stereo not drawn)	31.0	/	1	-1.7	/	-4.1
OC(Cn1c2ccccc2c2ccccc21)C[n+]1cccc2ccccc21 (stereo not drawn)	13.5	9.9	1	-4.0	14.9	10.0
CC(C)OC(=O)c1c(N)n(CC2CCCO2)c2nc3ccccc3nc12 (stereo not drawn)	52.4*	92.8	1	-2.8	89.0	-7.3
Nc1c(C(=O)OC2CCCCC2)c2nc3ccccc3nc2n1CC1CCCO1 (stereo not drawn)	81.0*	36.5	1.1	-5.3	40.1	-18.0
CCCCCSc1cc(OC)c(CCNC)cc1OC	100.3*	77.9	1	-4.9	86.7	2.5
CSc1ccc(C(=O)C2CCCN(Cc3cnc(SC)nc3)C2)cc1 (stereo not drawn)	93.7*	/	1	-3.8	/	-7.3
N#Cc1ccc(OCC(=O)N2CCN(Cc3ccc4c(c3)OCO4)CC2)cc1	75.9*	/	1	1.7	/	-8.0
S=P(Nn1cnnc1)(c1ccccc1)c1ccccc1	-2.9	/	1	-0.2	/	-2.6
Cc1ccc(C)c(OCC(=O)N2CCN(Cc3ccc4c(c3)OCO4)CC2)c1	19.9	/	1	-3.2	/	-1.1
Cc1ccsc1C(=O)C1CCCN(Cc2cccc(-n3cccn3)c2)C1 (stereo not drawn)	57.6*	/	1	-3.3	/	-7.6
CN1CCC(OC(=O)Cc2ccccc2)CC1	2.4	/	1.1	-5.0	/	-11.4
CCCC12CN3CCN(CC(C3)/C1=N\NC(=O)c1ccncc1)C2	0.8	/	1	-2.0	/	6.5
O=C(c1ccc(C(F)(F)F)cc1)C1CCCN(Cc2ccncc2)C1 (stereo not drawn)	89.0*	/	1	-3.8	/	-0.6
CSc1ccc(C(=O)C2CCCN(C)C2)cc1 (stereo not drawn)	72.3*	/	1.1	-7.0	/	-4.5
Cc1ccsc1C(=O)C1CCCN(Cc2ccc(-n3cccn3)cc2)C1 (stereo not drawn)	-0.7	/	1.1	-8.6	/	-12.7
CCCCCCCSc1cc(OC)c(CCNC)cc1OC	100.5*	1.5*	1.1	-5.7	1.6*	-1.0
CN1C(=O)C(=Cc2ccccc2OCc2ccc(C(=O)O)cc2)C(=O)N(C)C1=O	-8.7	/	1	-3.8	/	1.8
CCCCCn1c(N)c(C(=O)NCCN2CCOCC2)c2nc3ccccc3nc21	21.2	53.3	1.1	-7.2	45.8	-17.3
O=[N+]([O-])c1ccc(C2C3C(c4ccccc4)=NC4(CCCC4)N32)cc1 (stereo not drawn)	4.7	79.8	1	0.4	76.8	-7.0
O=C1NC(=O)C(=Cc2ccc(Oc3ccc([N+](=O)[O-])cc3)cc2)C(=O)N1	10.4	/	1	2.7	/	-2.9
CCOC(=O)c1c(NC(=O)c2c(N)n(CCCOC)c3nc4ccccc4nc23)sc2c1CCCC2	-5.6	4.0*	0.9	6.1	14.5	-1.0
CCn1c(NN=O)nc2ccccc21	53.2*	/	1	1.2	/	-5.8
Fc1ccc(Cn2nnnc2C(c2ccc(Cl)cc2)N2CC=C(c3ccc(F)cc3)CC2)cc1 (stereo not drawn)	98.7*	75.3	1	-0.4	61.5	-15.4
SMILES	L major viab	bCat KO growth	TNAP act hi DEA	TNAP inh hiacc	HCT116 PTEN-null	TNAP inh no acc
Cc1ccc(CN2C3CCCC2CC(NC(=O)Nc2cccc(F)c2)C3)cc1 (stereo not drawn)	96.1*	/	1.2	-21.3	/	-123.2
CCOC(=O)c1c(-n2c(C)cc(/C=C3/C(=O)NC(=O)N(CC)C3=O)c2C)sc2c1CCCC2	95.8*	/	/	/	/	/
CN1C(=O)C(=Cc2ccccc2OCCOc2ccc([N+](=O)[O-])cc2)C(=O)N(C)C1=O	77.8*	/	1	-2.0	/	-3.7
CCCCn1c(=O)c(C(=O)Nc2cnccn2)c(O)c2ccccc21	51.9*	54.2	1	-2.5	45.6	-4.6
C[C@@H]1O[C@@H](O[C@H]2C[C@@H](O)[C@]3(CO)[C@H]4[C@H](O)C[C@]5(C)[C@@H](C6COC(=O)C6)CC[C@]5(O)[C@@H]4CC[C@]3(O)C2)[C@H](O)[C@H](O)[C@H]1O (stereo partly drawn)	-1.6	4.6*	1	-0.1	4.6	-4.1
CC1=C(/C=C/c2ccccc2)CCN(C)C1	98.6*	95.1	1	-2.3	99.9	-6.5
CCCCCCn1c(N)c(C(=O)NCCN2CCOCC2)c2nc3ccccc3nc21	-0.5	27.2	1.1	-8.2	1.4*	-15.1
Cc1ccc(N2CCN(CCc3ccccc3)CC2)cc1	83.6*	96.6	1	-2.7	84.0	-7.7
CCCCn1c(=O)c(C(=O)Nc2nc3ccccc3[nH]2)c(O)c2ccccc21	/	/	1	1.5	/	-5.3
O=C(Cc1cc(=O)[nH]c(=O)[nH]1)N1CCN(CCO)CC1	-9.0	/	1.1	-7.3	/	-12.0
O=C1NC(=O)C(CCc2ccncc2)(CCc2ccncc2)C(=O)N1Cc1ccccc1	-5.1	/	1	-0.1	/	2.1
CC(C)CCn1c(=O)c(C(=O)Nc2ccccc2S(N)(=O)=O)c(O)c2ccccc21	99.7*	29.4	1	2.2	20.6	4.5
O=C(/C=C/c1ccccc1)c1c(O)n(CCc2ccccc2)c(=O)[nH]c1=O	59.7*	19.2	1	-0.5	14.2	-8.9
CCN1CCN(c2ccc(N)c(C)c2)CC1	-1.1	/	1	-0.6	/	5.1
CC(C)Oc1ccc(C2(C#N)CC[N+](C)(C)CC2)cc1	44.2	97.8	1	-2.9	99.5	-5.6
Cc1ccsc1C(=O)C1CCCN(Cc2c(C)nn(C(C)C)c2C)C1 (stereo not drawn)	10.8	/	1.1	-8.5	/	-6.5
COc1ccc(CCNC(=O)c2c(N)n(CCN3CCOCC3)c3nc4ccccc4nc23)cc1OC	100.4*	32.6	1	-2.5	21.4	-7.5
CSc1ccc(C(=O)C2CCCN(CCCn3cccn3)C2)cc1 (stereo not drawn)	85.7*	/	1	-3.6	/	-5.2
CN1CCC(N(C)c2nc(-c3ccccc3)nc3ccccc23)CC1	100.5*	24.4	1	-3.8	24.3	-7.0
CCOC(=O)c1c(-n2c(C)cc(C=C3C(=O)NC(=S)NC3=O)c2C)sc2c1CCCC2	100.2*	3.8*	0.9	9.2	5.2	10.6
COc1ccc(OCC(=O)N2CCN(Cc3ccc4c(c3)OCO4)CC2)cc1	63.6*	/	1.1	-5.6	/	-6.2
O=c1[nH]c(=S)n(Cc2ccc(F)cc2)c(O)c1C=NCc1cccnc1	-1.8	79.9	1	-3.0	80.4	13.4
